# According to ChEMBL document CHEMBL4513216, “Probing the Open Global Health Chemical Diversity Library for Multistage-Active Starting Points for Next-Generation Antimalarials” (ACS Infect Dis, 2020):
# Experiment: Toxicity liver stage against HepG2, at 10uM
# Type: cell-based
# Set-up: test concentration 10 uM, cell line HepG2-A16-CD81EGFP
# Settings: human, HepG2-A16-CD81EGFP cells; read-out: INHIBITION
# Summary of the method: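 Uninfected HepG2-A16-CD81EGFP cells, 3 × 10^3 per well, 1536-well, plated on prespotted compound at 10 μM final, parasite-free screening media added to match infected plates; puromycin 10 μM positive, DMSO 0.5% negative; run in parallel with 48 h PbLuc assay at 37 °C, 5% CO2; viability by CellTiter-Glo luminescence, normalized to controls.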
row,SMILES,cytotoxicity at 10 µM
1,CC(C)N1CCC2(CC1)C(=O)N(c1cccnc1)c1c(F)cccc12,7.13%
2,COc1ccc(CN2CCN(S(=O)(=O)c3cc(C(=O)O)cs3)CC2)cc1,2.03%
3,CCCc1noc(CN2CCCC2c2noc(C3CC3)n2)n1 (configuration not stated),-13%
4,Cc1cc(C2CCCN2C(=O)CN(C)Cc2ccccc2)no1 (configuration not stated),5.1%
5,CCc1nnc2n1CCN(C(=O)CCc1ccc(C)c(Cl)c1)C2,-4.01%
6,O=C(C1CSc2ccccc2O1)N1CCN(CCO)CC1 (configuration not stated),-6.29%
7,COc1cc(OC)cc(C2(O)CCN(Cc3nc(C)c(C)o3)CC2)c1,-7.06%
8,CC(C)=CCN1CCN(C(=O)COc2ccccc2)[C@H]2CS(=O)(=O)C[C@H]21,-1.64%
9,C[C@@H]1CN(C(=O)CCCN2CCCC2)CC[C@@]1(O)C1CCOCC1,-0.422%
10,Cc1nc(C)c(C(=O)NCCNC(=O)c2ccc(F)cc2F)s1,-5.55%
11,CCNC(=O)NC(=O)CSC(C)c1c(F)cccc1F (configuration not stated),20.6%
12,CS(=O)(=O)N1CC(c2n[nH]c3ncccc23)C1,-23.4%
13,Fc1ccc(C2(CNCCc3cccs3)CCOC2)cc1 (configuration not stated),-149%
14,O=C(CN1CCc2cncnc2C1)Nc1ccc(Cl)cn1,-3.24%
15,O=C(C1=CCCC1)N1CCC2(CC1)CC(Oc1cccnc1)CO2 (configuration not stated),-1.58%
16,N#Cc1cnc2ccccc2c1N1CCNCC1,-1.86%
17,Clc1snnc1CN1CCN(c2nccs2)CC1,-43.9%
18,CN(C)C(=O)c1ccc(CNc2c(Cl)cccc2C#N)cc1,-50.6%
19,Cc1n[nH]cc1CNCc1cccc(OCC(F)(F)F)c1,2.75%
20,COCCN1CCN(C(C)c2nc(C3CC3)no2)CC1 (configuration not stated),-8.36%
21,COc1cccc(-c2n[nH]cc2-c2nc(CC3CCN(C)CC3)no2)c1,-9.98%

row,SMILES,cytotoxicity at 10 µM
1,CCn1nc(C)c(C(=O)N2CCC(Nc3ccc(C)nn3)CC2)c1C,4.13%
2,CCCn1nc2c(cc1=O)CN(CCCN1CCCC1=O)CC2,-6.49%
3,COc1ccc(C)cc1S(=O)(=O)NCC(c1cccn1C)N(C)C (configuration not stated),-11.9%
4,CC(C)N1CCC(N2CCN(C3CCCCC3)CC2CCO)CC1 (configuration not stated),-9.63%
5,O=S(=O)(C1CC1)N1CCC2(CCCN(c3ncccn3)C2)C1 (configuration not stated),-4.02%
6,O=C(Cn1ccnc1)N1CCC(n2cc(-c3cccc(Cl)c3)nn2)CC1,-23.4%
7,CCc1ccc(CCC(=O)NCc2nnc[nH]2)cc1,7.47%
8,O=C(Cc1ccccn1)N1CCC(c2noc(-c3ccncc3)n2)CC1,-26.8%
9,Nc1nccc(N2CCC(c3cc(Cc4ccccc4)n[nH]3)CC2)n1,38.9%
10,Cn1ncc2c(=O)[nH]c(CN3CCCC3c3cccs3)nc21 (configuration not stated),-4.43%
11,CCc1nc2n(n1)CC(NCc1nc3ccccc3o1)CC2 (configuration not stated),12.4%
12,CN(C)c1nccc(N(C)C2CCN(CC3CCOC3)CC2)n1 (configuration not stated),-18.9%
13,CC(C)CC(=O)Nc1cccc(CNCc2cccs2)c1,0.25%
14,CCN1CCN(C[C@@H]2CN(Cc3cnc(C(C)C)nc3)C[C@@H]2CO)CC1,-6.79%
15,CNC(=O)C1(c2cnccn2)CCCN1C(=O)c1ccccc1C (configuration not stated),-16.5%
16,CCC(=O)N1CCCC(c2cc(Nc3ncccn3)nc(C)n2)C1 (configuration not stated),-3.48%
17,CC(C)[C@@H]1CN(c2ncc(F)cn2)C[C@H]1NC(=O)N(C)C,-4.03%
18,O=C(CCc1nc(Cl)n[nH]1)N1CCC2(CCCNC2=O)C1 (configuration not stated),-6.37%
19,COc1ccccc1CC(=O)NCc1ccnc(NC2CC2)c1,-4.06%
20,Cc1nc(C(NC(=O)CC(F)(F)F)c2ccc(Cl)cc2)no1 (configuration not stated),9.83%
21,CC(C)c1cc(=O)[nH]c(C(C)(C)N)n1,-1.05%

row,SMILES,cytotoxicity at 10 µM
1,CC(C)(C)NC(=O)CN1CCN(C(=O)Nc2ccc(F)cc2F)CC1,-23.2%
2,Cc1ccc(C(=O)NCCCN(C(C)C)S(C)(=O)=O)c(=O)[nH]1,-8.04%
3,Cc1nc(C)n(C2CCCN(C(=O)c3cccnc3NC(C)C)C2)n1 (configuration not stated),-2.28%
4,Cn1cc2ncn(CCCOc3cccnc3)c(=O)c2n1,-5.18%
5,CC[C@@]1(O)CCN(C(=O)c2ccc(OC(F)F)cc2)C[C@H]1O,6.2%
6,CCc1ccc(C(=O)N2CCCN(Cc3nccn3CC)CC2)s1,-8.72%
7,CNC(=O)c1cccc(NC(=O)NCc2ccccc2)c1C,-1.67%
8,Cc1ccc(OCCC(=O)NC(C)c2ccncc2)cc1 (configuration not stated),-3.86%
9,CCOCC1CCCN(C(=O)NCc2cn3c(C)cccc3n2)C1 (configuration not stated),12.8%
10,O=C(COCC1CC1)Nc1cc(-c2ccc(Br)s2)n[nH]1,-155%
11,CC1=N[C@@]2(CC[C@@H]3CN(CC(C)C)C[C@@H]32)C(=O)N1,6.5%
12,Cc1cc(CCC(=O)N2CC[C@H](O)C2)ccc1Br,2.35%
13,Cc1nn(-c2ccc(F)cc2)c2[nH]nc(N)c12,13.6%
14,COc1cc(C)nc(N2CCN(Cc3nccn3C)CC2)n1,-1.8%
15,Cc1ccccc1CN1CCC2(COCc3cnc(N(C)C)nc32)C1 (configuration not stated),-8.22%
16,COCCCN1CCN(c2ncnc3nc(C)cc(C)c23)CC1,1.54%
17,CC(C)(O)CN1CCN(C(=O)c2cccc(CC#N)c2)CC1,-13.4%
18,CC(C)n1cc(S(=O)(=O)N2CCCC(N3CCCCC3)C2)cn1 (configuration not stated),2.78%
19,Cc1cc(=O)n2nc(Oc3ccc(C#N)cc3Cl)sc2n1,1.15%
20,O=C1CC2(CCCCN2CC2CC2)CN1c1ccccc1 (configuration not stated),4.86%
21,CC(=O)NC1CCN(c2ncnc3c2c(C)nn3C)C1 (configuration not stated),-2.78%

row,SMILES,cytotoxicity at 10 µM
1,CC(C)c1nc(CN(C)C(=O)CCNC(=O)c2ccccc2F)no1,4.66%
2,Cc1cc(=O)[nH]c(=O)n1COCc1ccccc1,-12.5%
3,CC(=O)N1CCC2(C1)c1ccccc1S(=O)(=O)N2CCC(C)C (configuration not stated),-9.11%
4,NC(=O)C1CCN(C(=O)NCc2ccccc2-n2cccn2)C1 (configuration not stated),-18.4%
5,O=C(Cc1noc(C(=O)NCC2CC2)n1)Nc1cccc(C(F)(F)F)c1,8.13%
6,CCn1nc(C)c(NC(=O)CN(C)C(C)c2ccon2)c1C (configuration not stated),-147%
7,COc1ccccc1C1(CNc2nnc(C)c(C)c2C#N)CCOCC1,6.77%
8,O=C(NCC1CCCO1)c1c(-n2cnnn2)sc2c1CCC2 (configuration not stated),-16.3%
9,Cc1ccccc1CNC(=O)N1C[C@@H]2C[C@H](C(=O)N3CCCC3)[C@H](C1)O2,5.68%
10,O=C(NCC1CCC(c2ccnc3ncnn23)CC1)C1CC1 (configuration not stated),9.17%
11,Cc1ccc(C(=O)NCCCN(C)S(C)(=O)=O)cc1-n1cccc1,-8.71%
12,O=C(c1cccnc1)N1CCn2cc(CN3CCCC3)nc2C1,-74.8%
13,CC(C)n1cnnc1C1CCCN(S(=O)(=O)CCCF)C1 (configuration not stated),7.39%
14,CCOc1ccc(NS(=O)(=O)c2cc(C)c(C(=O)O)s2)c(C)c1,-3.21%
15,Cn1cc(C2CCCN2C(=O)Cc2n[nH]c3ccccc23)cn1 (configuration not stated),2.56%
16,CN(C(=O)Cn1nc(-c2ccc(Cl)cc2)ccc1=O)C1CCS(=O)(=O)C1 (configuration not stated),1.96%
17,CCN(Cc1ccncc1)C(=O)c1cn(CC2CCCNC2)nn1 (configuration not stated),5.35%
18,CC(C)n1ccnc1C1CCN(C(=O)c2ccccc2N(C)C)CC1,4.67%
19,CC(C)C(C)N1Cc2cccc(NCC(=O)N(C)C)c2C1 (configuration not stated),8%
